This is an account of results in ChEMBL document CHEMBL1123747, “N-methyl derivatives of the 5-HT2 agonist 1-(4-bromo-2,5-dimethoxyphenyl)-2-aminopropane” (J Med Chem, 1987).

Bounds are passed on as bounds.

The target of assay [1] is T1, Serotonin 2 (5-HT2) receptor (Rattus norvegicus, UniProt P30994+P08909+P14842). As to the kind of experiment: Affinity towards [3H]- DOB -labeled 5-hydroxytryptamine 2 receptor sites in rat cortical homogenates.
Assay [2] is filed under the species Rattus norvegicus. As to the kind of experiment: The number of responses made on the (R)(-)-DOB appropriate level, generation studies was calculated at dose 2.2 mg / kg. It counts as functional. The essentials: (§1)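 Male Sprague-Dawley rats (n = 6) were trained on a two-lever operant task for sweetened-milk reward to discriminate 0.2 mg/kg (R)-(-)-DOB-HCl ip from 1.0 mL/kg 0.9% saline, with a VI 15-s schedule and 15-min sessions. Test doses were given ip 15 min before a 2.5-min extinction session, in random order, to groups of 3-6 rats. Read-out was % drug-lever responses; fewer than five total responses counted as disrupted.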

The species entered for assay [3] is Rattus norvegicus. In words: The mean responses per minute during the 2.5 min extinction session in the stimulus-generation studies was calculated at dose 2.0 mg / kg. It counts as functional. A digest of the protocol: (§2)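 Rats were trained on a two-lever drug-versus-saline discrimination (0.2 mg/kg ip training dose, VI 15-s, food reward). Challenge doses were given ip 15 min before a 2.5-min extinction test, in random order, to groups of 3–6 rats, with at least three training sessions between tests. Response rate is responses per minute over the extinction session.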

The species entered for assay [4] is Rattus norvegicus. As to the kind of experiment: The number of animals responding per number of animals receiving the drug (4/4)in the stimulus-generation studies, was calculated at dose 0.7 mg / kg. It counts as functional. A digest of the protocol: (§3)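 Male Sprague-Dawley rats were trained to discriminate 0.2 mg/kg ip training drug from saline (two levers, VI 15-s, milk reward). Test doses were given ip 15 min pre-session in random order to groups of 3–6. In the 2.5-min extinction session, rats making fewer than five total responses were counted as disrupted. N is animals responding over animals dosed.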

Assay [5] is filed under the species Rattus norvegicus. As to the kind of experiment: The mean responses per minute during the 2.5 min extinction session in the stimulus-generation studies was calculated at dose 2.2 mg / kg. The class given is functional. A digest of the protocol:
as §2

In assay [6] the target is T1, Serotonin 2 (5-HT2) receptor. In words: Affinity towards [3H]- ketanserin-labeled 5-hydroxytryptamine 2 receptor sites in rat cortical homogenates. A digest of the protocol: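 Label was 0.4 nM [3H]ketanserin, with 11 competitor concentrations run in triplicate and nonspecific binding defined by 1 μM cinanserin. Bound ligand was filtered onto glass fibre and counted by scintillation. IC50 came from nonlinear regression; Ki = IC50/(1+[D]/KD).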

For assay [7], the species on record is Rattus norvegicus. As to the kind of experiment: The number of responses made on the (R)(-)-DOB appropriate level, generation studies was calculated at dose 1.2 mg / kg. It counts as functional. The essentials: as §1
For assay [8], the species on record is Rattus norvegicus. As to the kind of experiment: The mean responses per minute during the 2.5 min extinction session in the stimulus-generation studies was calculated at dose 0.7 mg / kg. The class given is functional. A digest of the protocol:
as §2

The species named for assay [9] is Rattus norvegicus. As to the kind of experiment: The mean responses per minute during the 2.5 min extinction session in the stimulus-generation studies was calculated at dose 1.2 mg / kg. The class given is functional. The essentials:
as §2

For assay [10], the species on record is Rattus norvegicus. As to the kind of experiment: The number of animals responding per number of animals receiving the drug (3/3)in the stimulus-generation studies, was calculated at dose 1.2 mg / kg. The class given is functional. The essentials:
as §3

Assay [11] is filed under the species Rattus norvegicus. As to the kind of experiment: The number of animals responding per number of animals receiving the drug(3/4) in the stimulus-generation studies, was calculated at dose 2.2 mg / kg. The class given is functional. A digest of the protocol: as §3
The species entered for assay [12] is Rattus norvegicus. As to the kind of experiment: The number of responses made on the (R)(-)-DOB appropriate level, generation studies was calculated at dose 0.7 mg / kg. It counts as functional. The essentials:
as §1

Assay [13] is filed under the species Rattus norvegicus. As to the kind of experiment: The number of animals responding per number of animals receiving the drug (4/4)in the stimulus-generation studies, was calculated at dose 2.0 mg / kg. It counts as functional. The essentials:
as §3

The species entered for assay [14] is Rattus norvegicus. As to the kind of experiment: The number of responses made on the (R)(-)-DOB appropriate level, generation studies was calculated at dose 2.0 mg / kg. The class given is functional. A digest of the protocol: as §1
Assay [15] is filed under the species Rattus norvegicus. In words: The mean responses per minute during the 2.5 min extinction session in the stimulus-generation studies was calculated at dose 0.10 mg / kg. The note with it: dose 0.1 mg / kg. The class given is functional. A digest of the protocol: as §2
The species entered for assay [16] is Rattus norvegicus. In words: The mean responses per minute during the 2.5 min extinction session in the stimulus-generation studies was calculated at dose 0.03 mg / kg. It counts as functional. A digest of the protocol: as §2
Assay [17] is filed under the species Rattus norvegicus. In words: The number of responses made on the (R)(-)-DOB appropriate level, generation studies was calculated at dose 0.03 mg / kg. It counts as functional. A digest of the protocol: as §1
For assay [18], the species on record is Rattus norvegicus. In words: The number of animals responding per number of animals receiving the drug(5/5) in the stimulus-generation studies was calculated at dose 0.03 mg / kg. The class given is functional. The essentials: as §1
Assay [19] is filed under the species Rattus norvegicus. In words: The number of responses made on the (R)(-)-DOB appropriate level, generation studies was calculated at dose 0.05 mg / kg. It counts as functional. The essentials: as §1
For assay [20], the species on record is Rattus norvegicus. In words: The number of animals responding per number of animals receiving the drug (4/4)in the stimulus-generation studies was calculated at dose 0.20 mg / kg. Particulars: dose 0.2 mg / kg. It counts as functional. The essentials:
as §3

The species named for assay [21] is Rattus norvegicus. As to the kind of experiment: The number of animals responding per number of animals receiving the drug (5/5)in the stimulus-generation studies was calculated at dose 0.05 mg / kg. It counts as functional. The essentials: as §3
Assay [22] is filed under the species Rattus norvegicus. As to the kind of experiment: The number of animals responding per number of animals receiving the drug(4/4)in the stimulus-generation studies was calculated at dose 0.10 mg / kg. The class given is functional. The note with it: dose 0.1 mg / kg. A digest of the protocol:
as §1

The species entered for assay [23] is Rattus norvegicus. In words: The mean responses per minute during the 2.5 min extinction session in the stimulus-generation studies was calculated at dose 0.05 mg / kg. The class given is functional. A digest of the protocol: as §2
The species named for assay [24] is Rattus norvegicus. In words: 1 The compound was tested for effective dose ( ED 50) against stimulus generation with rats trained to discriminate (R) (-)-DOB from saline. It counts as functional. The essentials:
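Male Sprague-Dawley rats (n = 6) on a two-lever operant task for sweetened milk, VI 15-s schedule. Trained to discriminate 0.2 mg/kg ip training drug from 1.0 mL/kg 0.9% saline, 15 min pre-session. Test doses were given ip in random order to groups of 3–6, with 15-min pretreatment and a 2.5-min extinction session. ED50 was calculated from dose-response data.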

Assay [25] is filed under the species Rattus norvegicus. In words: The mean responses per minute during the 2.5 min extinction session in the stimulus-generation studies was calculated at dose 0.20 mg / kg. It counts as functional. Particulars: dose 0.2 mg / kg. A digest of the protocol:
as §2

The species named for assay [26] is Rattus norvegicus. In words: The number of responses made on the (R)(-)-DOB appropriate level, generation studies was calculated at dose 0.20 mg / kg. It counts as functional. Particulars: dose 0.2 mg / kg. A digest of the protocol: as §1
Assay [27] is filed under the species Rattus norvegicus. In words: The number of animals responding per number of animals receiving the drug(4/4) in the stimulus-generation studies was calculated at dose 0.01 mg / kg. It counts as functional. A digest of the protocol: as §3
For assay [28], the species on record is Rattus norvegicus. In words: The number of responses made on the (R)(-)-DOB appropriate level, generation studies was calculated at dose 0.10 mg / kg. The note with it: dose 0.1 mg / kg. It counts as functional. A digest of the protocol: as §1
For assay [29], the species on record is Rattus norvegicus. As to the kind of experiment: The number of responses made on the (R)(-)-DOB appropriate level, generation studies was calculated at dose 0.01 mg / kg. It counts as functional. The essentials:
as §1

For assay [30], the species on record is Rattus norvegicus. In words: The mean responses per minute during the 2.5 min extinction session in the stimulus-generation studies was calculated at dose 0.01 mg / kg. It counts as functional. The essentials:
as §2

Take `COc1cc(CC(C)[N+](C)(C)C)c(OC)cc1Br.[I-]` (stereo not given): the Ki – broadly, a measure of affinity in units of concentration, obtained from inhibition or displacement – was 8.25 µM in [1] and > 25 µM in assay [6]. Also, the Responding is on record as 3% in assay [2], 9% in [7], 3% in [12] and 38% in [14]. The Response rate in [3] is 7.3; in assay [5], 3.7; in [8], 16.2; in [9], 11.9. In addition, the “No. of animals responding/animals receiving drug” value in assay [4] is 4; in [10] it was 3; in assay [11], 3; in [13], 4.

Regarding `COc1cc(C[C@@H](C)N)c(OC)cc1Br`, the Response rate is on record as 10.8 in assay [15]; 11.8 in [16]; 12 in assay [23]; 12.3 in assay [25]; 12.5 in [30]. Also, the Responding in assay [17] is reported as 21%; in assay [19] it was 58%; in [26], 98%; in assay [28], 64%; in [29] it was 5%. The “No. of animals responding/animals receiving drug” value in assay [18] was 5; in assay [20], 4; in [21] it was 5; in assay [22], 4; in assay [27], 4. Also, the ED50 (as a rule, the dose that gives a 50% effect, or the effect in half of the subjects) in assay [24] came out at 0.05 mg/kg.
